Experimental data reported in the RNAGym collection of RNA variant scans (doi:10.1126/science.aae0568).
This sample holds only a part of the variants without activity.

B1: tRNA (parent)
chain: GUUCCGUUGGCGUAAUGGUAACGCGUCUCCCUCCUAAGGAGAAGACUGCGGGUUCGAGUCCCGUACGGAACG

Variants of: B1
Test: yeast fitness relative to wild type (ratio to wild type); higher = fitter; tRNA-Arg(CCU), competitive growth, 37 C, YPD
In short: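 Variants of the tRNA-Arg(CCU) gene, chemically synthesised with a 3% per-site mutation rate at 69 sites, were placed at the native genomic locus in Saccharomyces cerevisiae. The pooled strains were competed in YPD at 37°C for 24 hours in six parallel replicates. Gene amplicons from the start population and from each end population were read by 100-nucleotide paired-end sequencing. Darwinian fitness relative to wild type came from changes in genotype frequencies; genotypes needed ≥ 100 starting reads, and estimates < 0.5 were set to 0.5.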
With G9C A15G the yeast fitness was 0.633.
With U32G C33A U47A C62U C66G the yeast fitness was no more than 0.5.
With C11U C34A A36C G68C the yeast fitness was no more than 0.5.
A42G U59C gave a yeast fitness of 0.714.
G12C U16C A42C C49U gave a yeast fitness of 0.594.
C5G U8C C11A U26C U35C G50C G52A gave a yeast fitness of 0.634.
Variant G12A G48A A57G G68C has a yeast fitness of 0.569.
In the case of A15U G38A C46G G56C, the yeast fitness is reported as no more than 0.5.
Work on G9A G10A U28C yielded a yeast fitness of no more than 0.5.
Work on C11A G68A yielded a yeast fitness of 0.583.
G10C G38C C49A G50C G68C gave a yeast fitness of no more than 0.5.
With G6A G39C the yeast fitness was 0.821.
Variant C4U U8A U13C A37G C46A has a yeast fitness of no more than 0.5.
Variant A40U U64A has a yeast fitness of 0.675.
Work on U28G C46G C49U A69C yielded a yeast fitness of no more than 0.5.
Variant C4A U32C A40U C49G G68C has a yeast fitness of no more than 0.5.
U3C C5G C11G C66U gave a yeast fitness of no more than 0.5.
In the case of C4U G23A G56C A57G G68A, the yeast fitness is reported as no more than 0.5.
With C4U C11G C34U C55U the yeast fitness was no more than 0.5.
U2A A43C C49U showed a yeast fitness of 0.602.
U8A A20C C31U gave a yeast fitness of no more than 0.5.
A21U A45G C49A gave a yeast fitness of no more than 0.5.
Work on C5A U16G C27U C29U A36U G41A C49U C66U yielded a yeast fitness of no more than 0.5.
C24U G25A C30U C46A A65U showed a yeast fitness of 0.562.
A21G A37C A43U gave a yeast fitness of 0.618.
Variant C30G U64A has a yeast fitness of 0.784.
Variant G39C A40U has a yeast fitness of 0.73.
In the case of C11U A21G, the yeast fitness is reported as 0.922.
In the case of C4A U7A U8G, the yeast fitness is reported as no more than 0.5.
For G25A G41A C49U A69U, the yeast fitness was 0.574.
In the case of U32A A40C, the yeast fitness is reported as 0.694.
G12A C30A C31G U54G gave a yeast fitness of no more than 0.5.
In the case of G10C C24U G52A G56A, the yeast fitness is reported as no more than 0.5.
A14C C27U C46U A70G showed a yeast fitness of no more than 0.5.
Work on C11A A14C yielded a yeast fitness of 0.683.
U2A C11G C27G U54A showed a yeast fitness of no more than 0.5.
Work on C27U U28G A40C C55G A70C yielded a yeast fitness of no more than 0.5.
U13C G18C showed a yeast fitness of 0.618.
A15U G17C C27U C60G gave a yeast fitness of no more than 0.5.
In the case of G12A C24G C29A, the yeast fitness is reported as no more than 0.5.
Variant U7C G9C A20G G41A has a yeast fitness of no more than 0.5.
Variant C11A G51C C66G has a yeast fitness of 0.713.
C31G U47C gave a yeast fitness of 0.952.
G12A A43U A45C U54C G67C gave a yeast fitness of 0.525.
Variant C5G A14G has a yeast fitness of 0.999.
With C55U G63A A69C the yeast fitness was 0.537.
In the case of U3A C5U A42G C46G, the yeast fitness is reported as no more than 0.5.
For U16A C24U C34A A65G, the yeast fitness was 0.716.
Variant C34G U53G has a yeast fitness of no more than 0.5.
Work on A15G G48A C66U yielded a yeast fitness of 0.747.
With U3C G9A U28G the yeast fitness was 0.59.
Work on C5G U54C C55G yielded a yeast fitness of no more than 0.5.
A15U A21C C24G C29U A42C U59G G67C gave a yeast fitness of no more than 0.5.
G18A U64C showed a yeast fitness of 0.66.
Variant U2G A20C G38A has a yeast fitness of no more than 0.5.
Work on C22G C29G yielded a yeast fitness of 0.546.
Work on G12A U16A U64G yielded a yeast fitness of no more than 0.5.
A14G C22G U35G A40C A70G gave a yeast fitness of no more than 0.5.
For U3A C24A U28C C61A, the yeast fitness was no more than 0.5.
With C4G U8A G12A G48A A69C the yeast fitness was 0.573.
G38C G44C C46A gave a yeast fitness of 0.814.
U16A U32C A37U C49A C60U G68C showed a yeast fitness of no more than 0.5.
For G18A C22A U28C A40C, the yeast fitness was no more than 0.5.
Work on C29U C66U yielded a yeast fitness of 0.796.
Variant U19G C27G A65C C66G has a yeast fitness of 0.907.
Variant C4U C61U has a yeast fitness of 0.977.
U2C A57U C62U showed a yeast fitness of 0.549.
With G12A C60A G67A the yeast fitness was 0.68.
G67C A69C showed a yeast fitness of 0.651.
C5A C27U G39C C49U G58C C62U showed a yeast fitness of no more than 0.5.
For C30A A45G U53A, the yeast fitness was 1.1.
For U8A G18A C30A U32A U35G A65C, the yeast fitness was no more than 0.5.
For G50A C55U, the yeast fitness was 0.893.
In the case of C5G A14C C29A C31G A65C, the yeast fitness is reported as no more than 0.5.
Variant G10A C24A A45C A57U has a yeast fitness of 0.63.
G39A G44A showed a yeast fitness of 0.846.
Work on C27G A40U U59C yielded a yeast fitness of 0.543.
C24U C34U U59G showed a yeast fitness of no more than 0.5.
Work on C4A C5U C22U C49U yielded a yeast fitness of no more than 0.5.
For G18A A20U A36U A65C, the yeast fitness was 0.706.
With U3C G56A the yeast fitness was 1.03.
A43U G51A C55U gave a yeast fitness of no more than 0.5.
With U35G G67A the yeast fitness was 0.616.
Variant G10A U26G has a yeast fitness of 0.681.
C11A A15U gave a yeast fitness of 0.658.
In the case of C5U C34A G67A, the yeast fitness is reported as no more than 0.5.
With C29A A40C the yeast fitness was 0.741.
C5G G18C U26C U28A gave a yeast fitness of no more than 0.5.
Variant C11U A36G A70G has a yeast fitness of 0.672.
Work on G9C G10C A36C G39C G48A yielded a yeast fitness of 0.512.
U3C G25C G48A showed a yeast fitness of 0.598.
Work on U19G C29A A45U yielded a yeast fitness of no more than 0.5.
In the case of C4U U7A C30G C34G A40C, the yeast fitness is reported as 0.512.
Variant A20C C22U A45C A65C has a yeast fitness of no more than 0.5.
For C4U A20C C34G A36G A65U, the yeast fitness was no more than 0.5.
In the case of C11U A15C C27A G39C G67U, the yeast fitness is reported as no more than 0.5.
Variant C30G C31U C61G has a yeast fitness of 0.557.
For A14U U35C C55G C61G C66U, the yeast fitness was no more than 0.5.
Variant U16A G25A C49A has a yeast fitness of no more than 0.5.
C4G U8C G51A C66A showed a yeast fitness of no more than 0.5.
With C4A A14U C30A G67C the yeast fitness was no more than 0.5.
U19A U32A A36G gave a yeast fitness of no more than 0.5.
For G41A U47A C49U U59C G67C A70U, the yeast fitness was 0.532.
With C4G C5G C30U C31U A45U the yeast fitness was no more than 0.5.
Work on U35G C49A yielded a yeast fitness of 0.595.
With U7C G38C C49A G56A C61G the yeast fitness was no more than 0.5.
C5G U26A A69C gave a yeast fitness of 0.634.
Work on U54A C62U G68A yielded a yeast fitness of 0.504.
Work on U8C C29U U35G C62U yielded a yeast fitness of no more than 0.5.
In the case of C4A C60A, the yeast fitness is reported as 0.676.
For G6C U16C A42U G52U, the yeast fitness was 0.634.
U8C G17A G41C U64A A65C showed a yeast fitness of no more than 0.5.
In the case of C5A U16C C22U, the yeast fitness is reported as 0.612.
C4U C55A A65U showed a yeast fitness of no more than 0.5.
For U8C U28G C30G A40C A42U, the yeast fitness was 0.54.
With C24G G44C the yeast fitness was 0.66.
A15U A20C gave a yeast fitness of 0.646.
For C30U C46U A65C, the yeast fitness was 0.658.
With C24A A36G A37G the yeast fitness was no more than 0.5.
With C4U C11G A45U the yeast fitness was 0.545.
With C30G C31G G38C C46G the yeast fitness was 0.768.
Variant G44C has a yeast fitness of 0.985.
Work on C34A C60G G68A yielded a yeast fitness of 0.688.
Variant G25C G67A has a yeast fitness of 1.01.
A21C C22G U32A G56C gave a yeast fitness of no more than 0.5.
With U13G U35C A70U the yeast fitness was 0.508.
Work on G10C A21G C29A A43U C55A yielded a yeast fitness of 0.651.
With U28A C29G the yeast fitness was 0.558.
For A20C C34G A43C G56A C61U A65G, the yeast fitness was no more than 0.5.
C22G G23A C30G A65C gave a yeast fitness of 0.535.
Variant A21G G67A has a yeast fitness of 0.956.
A15G G17A C33U G39C C55A G67C showed a yeast fitness of 0.66.
For U7C U32A, the yeast fitness was 0.761.
In the case of U8G G25C G41C, the yeast fitness is reported as 0.644.
For C5U A40C A42G, the yeast fitness was 0.558.
In the case of G10A A36C A70U, the yeast fitness is reported as no more than 0.5.
A14G C22U A37G A70C showed a yeast fitness of no more than 0.5.
C5U G17C C29A C46G G56A gave a yeast fitness of no more than 0.5.
Work on A20C A40G C62G yielded a yeast fitness of 0.864.
In the case of U19A C46U A57C A70C, the yeast fitness is reported as no more than 0.5.
Variant U3C C30A C31G C49A C60U G67A has a yeast fitness of no more than 0.5.
C33U C49G C60G C62G G63A showed a yeast fitness of no more than 0.5.
For C5A C11U A14U C27U A36U A43G C46U, the yeast fitness was no more than 0.5.
In the case of C29A G41A A43C A69C, the yeast fitness is reported as no more than 0.5.
Work on C5U G10C A15G G67U yielded a yeast fitness of no more than 0.5.
In the case of A14U G17A C22U C62A, the yeast fitness is reported as no more than 0.5.
In the case of G12C A36C A37U, the yeast fitness is reported as no more than 0.5.
Variant A15C U19C A21G C34U has a yeast fitness of no more than 0.5.
Work on C4U C5G G9A G51C yielded a yeast fitness of no more than 0.5.
For C30U A42C G48C A65C, the yeast fitness was no more than 0.5.
In the case of U7A U8A C11G G56A A69U, the yeast fitness is reported as 0.548.
G9C G23A G50A showed a yeast fitness of no more than 0.5.
With C34A C49A U59G C66U the yeast fitness was no more than 0.5.
Variant G9A A21C G25C U64A G67A has a yeast fitness of no more than 0.5.
C4G C30A C62G showed a yeast fitness of no more than 0.5.
With A15C G17A C22U G23C G51A A69C the yeast fitness was 0.567.
U3C A20U A69C showed a yeast fitness of 0.749.
For U2C C29A C31A A40U C49U, the yeast fitness was 0.554.
Work on U2C C4U G25C C29U C66A yielded a yeast fitness of no more than 0.5.
In the case of C60U C62G, the yeast fitness is reported as 0.688.
Work on C46U A70C yielded a yeast fitness of 0.976.
Work on G17A C33U A43U A57G G67U yielded a yeast fitness of no more than 0.5.
Work on G23C G63A yielded a yeast fitness of 0.51.
Work on G17C C22U C60G yielded a yeast fitness of 0.719.
With U13C C29A the yeast fitness was 0.618.
Variant C24U U32G C49U C60A has a yeast fitness of 0.646.
For G38A A40U G50C C60G G67A A70C, the yeast fitness was no more than 0.5.
